Experimental data as given in ChEMBL document CHEMBL1138885, “Further structural exploration of trisubstituted asymmetric pyran derivatives (2S,4R,5R)-2-benzhydryl-5-benzylamino-tetrahydropyran-4-ol and their corresponding disubstituted (3S,6S) pyran derivatives: a proposed pharmacophore model for high-affinity interaction with the dopamine, serotonin, and …” (J Med Chem, 2006).

Tests used:
Assay type in all cases: tissue-based
[1] = target: T1, Sodium-dependent dopamine transporter (Rattus norvegicus, UniProt P23977); assay: Inhibition of [3H]WIN-35428 binding to rat striatum DAT
T1 sequence (P23977 whole entry): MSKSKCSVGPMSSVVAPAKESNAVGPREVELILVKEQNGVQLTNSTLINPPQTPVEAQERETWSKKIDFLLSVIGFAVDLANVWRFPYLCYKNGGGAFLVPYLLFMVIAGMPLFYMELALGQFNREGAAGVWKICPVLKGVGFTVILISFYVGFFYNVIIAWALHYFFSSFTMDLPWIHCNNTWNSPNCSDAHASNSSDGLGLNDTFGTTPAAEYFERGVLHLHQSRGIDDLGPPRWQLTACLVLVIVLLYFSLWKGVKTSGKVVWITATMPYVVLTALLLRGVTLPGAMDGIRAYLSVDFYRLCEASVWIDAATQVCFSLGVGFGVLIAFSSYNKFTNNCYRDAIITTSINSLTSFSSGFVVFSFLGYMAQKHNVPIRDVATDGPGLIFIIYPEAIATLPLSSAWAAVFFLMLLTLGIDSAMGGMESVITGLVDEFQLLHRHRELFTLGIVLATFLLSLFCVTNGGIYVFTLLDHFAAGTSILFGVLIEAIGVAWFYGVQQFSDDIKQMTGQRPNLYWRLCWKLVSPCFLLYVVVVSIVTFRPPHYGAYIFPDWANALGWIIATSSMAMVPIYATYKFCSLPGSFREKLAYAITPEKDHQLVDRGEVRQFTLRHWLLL
Procedure, shortened: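 DAT radioligand binding with nonspecific binding defined by cocaine. Compounds dissolved in DMSO, diluted in 10% (v/v) DMSO, final 0.5% DMSO. At least five concentrations, each in triplicate, spaced evenly around the IC50.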

[2] = target: T1, Sodium-dependent dopamine transporter; assay: Inhibition of DAT-mediated [3H]DA uptake in rat striatum
Procedure, shortened: (§1)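 [3H]DA, [3H]5-HT or [3H]NE accumulation measured; SERT and NET uptake in rat cerebral cortex. Nonspecific uptake defined with cocaine (DAT), citalopram (SERT) or desipramine (NET). Three to eight independent experiments in triplicate, mean ± SEM.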

[3] = target: Norepinephrine transporter (Rattus norvegicus, UniProt Q9WTR4); assay: Inhibition of NET-mediated [3H]NE uptake in rat cerebral cortex; procedure, shortened: as §1
Chain of Norepinephrine transporter (Q9WTR4 whole entry): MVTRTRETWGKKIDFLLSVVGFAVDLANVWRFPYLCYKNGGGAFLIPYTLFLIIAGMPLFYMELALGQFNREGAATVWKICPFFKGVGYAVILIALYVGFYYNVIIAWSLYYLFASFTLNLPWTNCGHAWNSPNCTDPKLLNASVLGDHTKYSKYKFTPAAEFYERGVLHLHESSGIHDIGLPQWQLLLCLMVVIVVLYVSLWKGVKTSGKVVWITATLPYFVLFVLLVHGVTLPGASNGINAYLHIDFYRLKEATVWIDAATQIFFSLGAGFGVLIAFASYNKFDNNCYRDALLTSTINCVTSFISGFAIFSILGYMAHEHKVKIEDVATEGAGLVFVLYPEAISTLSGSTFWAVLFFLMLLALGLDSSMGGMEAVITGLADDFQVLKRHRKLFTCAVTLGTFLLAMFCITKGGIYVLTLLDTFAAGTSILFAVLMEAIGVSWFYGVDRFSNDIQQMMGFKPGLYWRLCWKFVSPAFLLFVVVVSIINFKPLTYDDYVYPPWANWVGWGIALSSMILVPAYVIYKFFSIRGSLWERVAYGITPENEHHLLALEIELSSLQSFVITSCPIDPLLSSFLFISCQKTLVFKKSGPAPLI

[4] = target: Sodium-dependent serotonin transporter (Rattus norvegicus, UniProt P31652); assay: Inhibition of SERT-mediated [3H]5-HT uptake in rat cerebral cortex; procedure, shortened: as §1
Chain of Sodium-dependent serotonin transporter (P31652 whole entry): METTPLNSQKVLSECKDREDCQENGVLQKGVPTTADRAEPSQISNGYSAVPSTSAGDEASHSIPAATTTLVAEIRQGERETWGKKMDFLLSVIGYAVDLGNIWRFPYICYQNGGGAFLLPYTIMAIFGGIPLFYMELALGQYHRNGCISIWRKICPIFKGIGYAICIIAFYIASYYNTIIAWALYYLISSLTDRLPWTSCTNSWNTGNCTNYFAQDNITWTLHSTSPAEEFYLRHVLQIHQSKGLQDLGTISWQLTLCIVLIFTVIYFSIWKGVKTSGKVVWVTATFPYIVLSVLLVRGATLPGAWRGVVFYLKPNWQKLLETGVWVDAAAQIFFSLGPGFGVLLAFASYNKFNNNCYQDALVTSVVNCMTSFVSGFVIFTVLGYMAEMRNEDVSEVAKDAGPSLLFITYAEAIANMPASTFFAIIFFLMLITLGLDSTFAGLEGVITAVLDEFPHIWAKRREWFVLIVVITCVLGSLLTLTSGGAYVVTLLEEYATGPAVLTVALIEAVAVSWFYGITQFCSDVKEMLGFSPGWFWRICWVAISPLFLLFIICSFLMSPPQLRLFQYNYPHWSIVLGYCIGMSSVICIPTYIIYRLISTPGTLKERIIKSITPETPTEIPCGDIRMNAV

Ki [1] [nM] | Ki [2] [nM] | Ki [3] [nM] | Ki [4] [nM] | SMILES
64.6 | 59.9 |  |  | O=[N+]([O-])c1ccc(CN[C@@H]2CC[C@H](C(c3ccccc3)c3ccccc3)OC2)cc1
 |  | 94.4 |  | Oc1ccc(CN[C@H]2CO[C@@H](C(c3ccccc3)c3ccccc3)C[C@@H]2O)cc1
226 | 85 |  | 37.7 | Oc1ccc(CN[C@H]2CC[C@@H](C(c3ccccc3)c3ccccc3)OC2)cc1
38.4 | 34.6 |  |  | O=[N+]([O-])c1ccc(CN[C@H]2CC[C@@H](C(c3ccccc3)c3ccccc3)OC2)cc1
 |  | 10.4 |  | Oc1ccc(CN[C@@H]2CO[C@H](C(c3ccccc3)c3ccccc3)C[C@H]2O)cc1
570 | 120 | 2.13 |  | O[C@@H]1C[C@@H](C(c2ccccc2)c2ccccc2)OC[C@H]1NCc1ccc2[nH]ccc2c1
114 | 67.4 |  | 187 | Oc1ccc(CN[C@@H]2CC[C@H](C(c3ccccc3)c3ccccc3)OC2)cc1
399 | 184 | 13.2 |  | O[C@H]1C[C@H](C(c2ccccc2)c2ccccc2)OC[C@@H]1NCc1ccc2[nH]ccc2c1
1500 | 446 |  | 707 | O[C@@H]1C[C@@H](C(c2ccccc2)c2ccccc2)OC[C@H]1NCc1ccccc1

SMILES | Ki [1] [nM] | Ki [2] [nM] | Ki [3] [nM] | Ki [4] [nM]
c1ccc(C(c2ccccc2)[C@@H]2CC[C@H](NCc3ccc4[nH]ccc4c3)CO2)cc1 | 338 | 214 | 6.56 | 14.5
c1ccc(C(c2ccccc2)[C@H]2CC[C@@H](NCc3ccc4[nH]ccc4c3)CO2)cc1 | 467 | 142 | 15.6 | 11.8
